Where “and” joins values, the source holds several entries; their conditions need not be identical. Equal entries are not always repeated.
Tested on: U2OS
Assay: Multiplex assay against U2OS
Assay type: toxicity, cell-based
Conditions: human
Method in brief: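 Imaging took place on a CQ1 microscope at 37°C and 5% CO2 once compound had been added to live cells stained at seeding with Hoechst33342, BioTracker Green Microtubule Cytoskeleton Dye, MitoTracker Red and Annexin V Alexa Fluor 680. CellPathfinder machine-learning gating classed cells as Hoechst high-intensity objects or normal cells, classed normal cells as having healthy, pyknosed or fragmented nuclei, and classed pyknosed cells as mitotic or apoptotic. Tubulin, mitochondrial-mass and membrane-permeability phenotypes are per cents of the healthy-nucleus cells.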

[1] = 12 h, 1 µM, compound concentration 1 uM, replicate 1
[2] = 12 h, 1 µM, compound concentration 1 uM, replicate 2
[3] = 12 h, 10 µM, compound concentration 10 uM, replicate 1
[4] = 12 h, 10 µM, compound concentration 10 uM, replicate 2
[5] = 24 h, 1 µM, compound concentration 1 uM, replicate 1
[6] = 24 h, 1 µM, compound concentration 1 uM, replicate 2
[7] = 24 h, 10 µM, compound concentration 10 uM, replicate 1
[8] = 24 h, 10 µM, compound concentration 10 uM, replicate 2
[9] = 48 h, 1 µM, compound concentration 1 uM, replicate 1
[10] = 48 h, 1 µM, compound concentration 1 uM, replicate 2
[11] = 48 h, 10 µM, compound concentration 10 uM, replicate 1
[12] = 48 h, 10 µM, compound concentration 10 uM, replicate 2

In the case of `CC[C@H](C)C(=O)O[C@H]1C[C@@H](C)C=C2C=C[C@H](C)[C@H](CC[C@@H]3C[C@@H](O)CC(=O)O3)[C@H]21` [LOVASTATIN], the “Population Apoptotic (%)” value [1] is reported as 21%, the “Population Fragmented Nuclei (%)” value [1] is reported as 13% and the “Population Healthy Nuclei (%)” value [1] is reported as 76%. For the same compound, the “Population Hoechst High Intensity Objects (%)” value [1] was 12%, the “Population Membrane Permeable-Phenotype (%)” value [1] was 7% and the “Population Mitochondria Different-Phenotype (%)” value [1] was 5%. For the same compound, the “Population Mitotic Cells (%)” value [1] was 78%, the “Population Normal (%)” value [1] was 87% and the “Population Pyknosed Nuclei (%)” value [1] was 9%. The “Population Tubulin-Different-Phenotype (%)” value [1] was 13%, the “Total Cell Count” value [1] was 140 and the “Population Apoptotic (%)” value [2] was 25%. For the same compound, the “Population Fragmented Nuclei (%)” value [2] was 22%, the “Population Healthy Nuclei (%)” value [2] was 68% and the “Population Hoechst High Intensity Objects (%)” value [2] was 11%. The “Population Membrane Permeable-Phenotype (%)” value [2] was 3%, the “Population Mitochondria Different-Phenotype (%)” value [2] was 6% and the “Population Mitotic Cells (%)” value [2] was 75%. For the same compound, the “Population Normal (%)” value [2] was 88%, the “Population Pyknosed Nuclei (%)” value [2] was 8% and the “Population Tubulin-Different-Phenotype (%)” value [2] was 3%. The “Total Cell Count” value [2] was 87, the “Population Apoptotic (%)” value [3] was 31% and the “Population Fragmented Nuclei (%)” value [3] was 20%. For the same compound, the “Population Healthy Nuclei (%)” value [3] was 68%, the “Population Hoechst High Intensity Objects (%)” value [3] was 10% and the “Population Membrane Permeable-Phenotype (%)” value [3] was 9%. For the same compound, the “Population Mitochondria Different-Phenotype (%)” value [3] was 14%, the “Population Mitotic Cells (%)” value [3] was 68% and the “Population Normal (%)” value [3] was 89%. For the same compound, the “Population Pyknosed Nuclei (%)” value [3] was 11%, the “Population Tubulin-Different-Phenotype (%)” value [3] was 12% and the “Total Cell Count” value [3] was 163. The “Population Apoptotic (%)” value [4] was 100%, the “Population Fragmented Nuclei (%)” value [4] was 4% and the “Population Healthy Nuclei (%)” value [4] was 90%. For the same compound, the “Population Hoechst High Intensity Objects (%)” value [4] was 8%, the “Population Membrane Permeable-Phenotype (%)” value [4] was 10% and the “Population Mitochondria Different-Phenotype (%)” value [4] was 12%. For the same compound, the “Population Mitotic Cells (%)” value [4] was 0%, the “Population Normal (%)” value [4] was 91% and the “Population Pyknosed Nuclei (%)” value [4] was 4%. For the same compound, the “Population Tubulin-Different-Phenotype (%)” value [4] was 20%, the “Total Cell Count” value [4] was 54 and the “Population Apoptotic (%)” value [5] was 18%. The “Population Fragmented Nuclei (%)” value [5] was 6%, the “Population Healthy Nuclei (%)” value [5] was 84% and the “Population Hoechst High Intensity Objects (%)” value [5] was 7%. For the same compound, the “Population Membrane Permeable-Phenotype (%)” value [5] was 6%, the “Population Mitochondria Different-Phenotype (%)” value [5] was 8% and the “Population Mitotic Cells (%)” value [5] was 81%. The “Population Normal (%)” value [5] was 92%, the “Population Pyknosed Nuclei (%)” value [5] was 8% and the “Population Tubulin-Different-Phenotype (%)” value [5] was 14%. The “Total Cell Count” value [5] was 144, the “Population Apoptotic (%)” value [6] was 40% and the “Population Fragmented Nuclei (%)” value [6] was 22%. For the same compound, the “Population Healthy Nuclei (%)” value [6] was 70%, the “Population Hoechst High Intensity Objects (%)” value [6] was 9% and the “Population Membrane Permeable-Phenotype (%)” value [6] was 0%. For the same compound, the “Population Mitochondria Different-Phenotype (%)” value [6] was 4%, the “Population Mitotic Cells (%)” value [6] was 60% and the “Population Normal (%)” value [6] was 90%. For the same compound, the “Population Pyknosed Nuclei (%)” value [6] was 7%, the “Population Tubulin-Different-Phenotype (%)” value [6] was 4% and the “Total Cell Count” value [6] was 93. For the same compound, the “Population Apoptotic (%)” value [7] was 25%, the “Population Fragmented Nuclei (%)” value [7] was 13% and the “Population Healthy Nuclei (%)” value [7] was 76%. The “Population Hoechst High Intensity Objects (%)” value [7] was 6%, the “Population Membrane Permeable-Phenotype (%)” value [7] was 8% and the “Population Mitochondria Different-Phenotype (%)” value [7] was 7%. The “Population Mitotic Cells (%)” value [7] was 75%, the “Population Normal (%)” value [7] was 93% and the “Population Pyknosed Nuclei (%)” value [7] was 9%. For the same compound, the “Population Tubulin-Different-Phenotype (%)” value [7] was 9%, the “Total Cell Count” value [7] was 204 and the “Population Apoptotic (%)” value [8] was 28%. For the same compound, the “Population Fragmented Nuclei (%)” value [8] was 8%, the “Population Healthy Nuclei (%)” value [8] was 79% and the “Population Hoechst High Intensity Objects (%)” value [8] was 7%. For the same compound, the “Population Mitochondria Different-Phenotype (%)” value [8] was 4%, the “Population Mitotic Cells (%)” value [8] was 71% and the “Population Normal (%)” value [8] was 92%. For the same compound, the “Population Pyknosed Nuclei (%)” value [8] was 11%, the “Population Tubulin-Different-Phenotype (%)” value [8] was 23% and the “Total Cell Count” value [8] was 74. The “Population Apoptotic (%)” value [9] was 41%, the “Population Fragmented Nuclei (%)” value [9] was 4% and the “Population Healthy Nuclei (%)” value [9] was 89%. The “Population Hoechst High Intensity Objects (%)” value [9] was 3%, the “Population Membrane Permeable-Phenotype (%)” value [9] was 4% and the “Population Mitochondria Different-Phenotype (%)” value [9] was 8%. For the same compound, the “Population Mitotic Cells (%)” value [9] was 58%, the “Population Normal (%)” value [9] was 96% and the “Population Pyknosed Nuclei (%)” value [9] was 5%. For the same compound, the “Population Tubulin-Different-Phenotype (%)” value [9] was 11%, the “Total Cell Count” value [9] was 129 and the “Population Apoptotic (%)” value [10] was 0%. For the same compound, the “Population Fragmented Nuclei (%)” value [10] was 10%, the “Population Healthy Nuclei (%)” value [10] was 87% and the “Population Hoechst High Intensity Objects (%)” value [10] was 7%. For the same compound, the “Population Membrane Permeable-Phenotype (%)” value [10] was 1%, the “Population Mitochondria Different-Phenotype (%)” value [10] was 5% and the “Population Mitotic Cells (%)” value [10] was 100%. The “Population Normal (%)” value [10] was 92%, the “Population Pyknosed Nuclei (%)” value [10] was 2% and the “Population Tubulin-Different-Phenotype (%)” value [10] was 7%. The “Total Cell Count” value [10] was 89, the “Population Apoptotic (%)” value [11] was 40% and the “Population Fragmented Nuclei (%)” value [11] was 12%. For the same compound, the “Population Healthy Nuclei (%)” value [11] was 78%, the “Population Hoechst High Intensity Objects (%)” value [11] was 4% and the “Population Membrane Permeable-Phenotype (%)” value [11] was 3%. The “Population Mitochondria Different-Phenotype (%)” value [11] was 5%, the “Population Mitotic Cells (%)” value [11] was 60% and the “Population Normal (%)” value [11] was 95%. The “Population Pyknosed Nuclei (%)” value [11] was 8%, the “Population Tubulin-Different-Phenotype (%)” value [11] was 4% and the “Total Cell Count” value [11] was 300. For the same compound, the “Population Apoptotic (%)” value [12] was 33%, the “Population Fragmented Nuclei (%)” value [12] was 3% and the “Population Healthy Nuclei (%)” value [12] was 89%. The “Population Hoechst High Intensity Objects (%)” value [12] was 7%, the “Population Membrane Permeable-Phenotype (%)” value [12] was 6% and the “Population Mitochondria Different-Phenotype (%)” value [12] was 6%. The “Population Mitotic Cells (%)” value [12] was 66%, the “Population Normal (%)” value [12] was 92% and the “Population Pyknosed Nuclei (%)” value [12] was 7%. For the same compound, the “Population Tubulin-Different-Phenotype (%)” value [12] was 21% and the “Total Cell Count” value [12] was 96.
With `CNCc1ccc(-c2cc(-c3nc(-c4ccc(S(=O)(=O)C(C)C)cc4)cnc3N)on2)cc1` [BERZOSERTIB] the “Population Apoptotic (%)” value [1] was 16% and 46%, the “Population Healthy Nuclei (%)” value [1] was 6% and 0% and the “Population Hoechst High Intensity Objects (%)” value [1] was 31% and 81%. The “Population Membrane Permeable-Phenotype (%)” value [1] was 46% and 20%, the “Population Mitochondria Different-Phenotype (%)” value [1] was 40% and 20% and the “Population Mitotic Cells (%)” value [1] was 83% and 53%. The “Population Tubulin-Different-Phenotype (%)” value [1] was 40% and 80%, the “Total Cell Count” value [1] was 185 and 523 and the “Population Apoptotic (%)” value [2] was 10%. For the same compound, the “Population Fragmented Nuclei (%)” value [2] was 41% and 95%, the “Population Healthy Nuclei (%)” value [2] was 10% and 1% and the “Population Hoechst High Intensity Objects (%)” value [2] was 52% and 83%. The “Population Membrane Permeable-Phenotype (%)” value [2] was 42% and 55%, the “Population Mitotic Cells (%)” value [2] was 89% and the “Population Normal (%)” value [2] was 47% and 16%. The “Population Pyknosed Nuclei (%)” value [2] was 48%, the “Population Apoptotic (%)” value [3] was 17% and 38% and the “Population Healthy Nuclei (%)” value [3] was 4% and 0%. The “Population Hoechst High Intensity Objects (%)” value [3] was 49% and 82%, the “Population Membrane Permeable-Phenotype (%)” value [3] was 58% and 75% and the “Population Mitochondria Different-Phenotype (%)” value [3] was 25% and 0%. For the same compound, the “Population Mitotic Cells (%)” value [3] was 82% and 61%, the “Population Normal (%)” value [3] was 50% and 17% and the “Population Tubulin-Different-Phenotype (%)” value [3] was 41% and 50%. The “Population Apoptotic (%)” value [4] was 11%, the “Population Fragmented Nuclei (%)” value [4] was 39% and 97% and the “Population Healthy Nuclei (%)” value [4] was 9% and 1%. The “Population Hoechst High Intensity Objects (%)” value [4] was 45%, the “Population Membrane Permeable-Phenotype (%)” value [4] was 31% and 62% and the “Population Mitochondria Different-Phenotype (%)” value [4] was 5% and 12%. The “Population Mitotic Cells (%)” value [4] was 88%, the “Population Normal (%)” value [4] was 54% and the “Population Apoptotic (%)” value [5] was 50%. For the same compound, the “Population Healthy Nuclei (%)” value [5] was 0% and 11%, the “Population Hoechst High Intensity Objects (%)” value [5] was 81% and 50% and the “Population Membrane Permeable-Phenotype (%)” value [5] was 50% and 61%. The “Population Mitotic Cells (%)” value [5] was 50%, the “Population Normal (%)” value [5] was 18% and 49% and the “Population Tubulin-Different-Phenotype (%)” value [5] was 50% and 61%. The “Total Cell Count” value [5] was 432 and 192, the “Population Apoptotic (%)” value [6] was 28% and the “Population Fragmented Nuclei (%)” value [6] was 37% and 97%. The “Population Hoechst High Intensity Objects (%)” value [6] was 56% and 82%, the “Population Membrane Permeable-Phenotype (%)” value [6] was 38% and 44% and the “Population Mitochondria Different-Phenotype (%)” value [6] was 33% and 11%. The “Population Mitotic Cells (%)” value [6] was 71%, the “Population Normal (%)” value [6] was 43% and 17% and the “Population Pyknosed Nuclei (%)” value [6] was 41%. For the same compound, the “Population Tubulin-Different-Phenotype (%)” value [6] was 47% and 55%, the “Total Cell Count” value [6] was 92 and 244 and the “Population Apoptotic (%)” value [7] was 33% and 22%. For the same compound, the “Population Fragmented Nuclei (%)” value [7] was 19%, the “Population Healthy Nuclei (%)” value [7] was 10% and the “Population Hoechst High Intensity Objects (%)” value [7] was 59%. The “Population Membrane Permeable-Phenotype (%)” value [7] was 61%, the “Population Mitotic Cells (%)” value [7] was 66% and 77% and the “Population Normal (%)” value [7] was 40%. The “Population Pyknosed Nuclei (%)” value [7] was 70%, the “Population Tubulin-Different-Phenotype (%)” value [7] was 75% and the “Population Apoptotic (%)” value [8] was 14% and 40%. The “Population Fragmented Nuclei (%)” value [8] was 38% and 98%, the “Population Healthy Nuclei (%)” value [8] was 15% and 0% and the “Population Hoechst High Intensity Objects (%)” value [8] was 51% and 82%. The “Population Mitochondria Different-Phenotype (%)” value [8] was 21% and 16%, the “Population Mitotic Cells (%)” value [8] was 85% and 60% and the “Population Normal (%)” value [8] was 48% and 17%. For the same compound, the “Population Tubulin-Different-Phenotype (%)” value [8] was 36% and 66%.

From ChEMBL document CHEMBL4689842, “EUbOPEN Chemogenomics Library wave 1” (2021)
